Data: ChEMBL document CHEMBL3758165, “In vitro interactions between anidulafungin and nonsteroidal anti-inflammatory drugs on biofilms of Candida spp” (2016)

Columns and labels:
Assay type in all cases: functional
Candida albicans [1] = assay: Antibiofilm activity against Candida albicans ATCC 90028 at 0.1 uM to 100 mM after 48 hrs by XTT reduction assay relative to control; set-up: scale not given: the % may be the effect or the level left
How it was run: (§1)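 Biofilms grown on sterilized PVC disks: 1·10^6 cfu/ml Candida cells adhered for 1.5 h at 37 °C with shaking, washed with PBS, then matured 48 h at 37 °C in RPMI 1640 (MOPS, pH 7). Preformed biofilms were washed and exposed to drug, alone or in two-dimensional checkerboard combination, in RPMI 1640 for 24 h at 37 °C on a rocker.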

[2] = system: Meyerozyma guilliermondii; assay: Antibiofilm activity against Candida guilliermondii a410 at 0.1 uM to 100 mM after 48 hrs by XTT reduction assay relative to control; set-up: scale not given: the % may be the effect or the level left; how it was run: as §1
Candida albicans [3] = assay: Antibiofilm activity against Candida albicans ATCC 10231 at 1 mM after 24 hrs by XTT reduction assay relative to control; set-up: scale not given: the % may be the effect or the level left; how it was run: as §1
[4] = system: Meyerozyma guilliermondii; assay: Antibiofilm activity against Candida guilliermondii ATCC 6260 at 0.2 mM after 24 hrs by XTT reduction assay relative to control; set-up: scale not given: the % may be the effect or the level left; how it was run: as §1
[5] = system: Meyerozyma guilliermondii; assay: Antibiofilm activity against Candida guilliermondii a410 assessed as fractional inhibitory concentration by two dimensional checkerboard dilution method in presence of ibuprofen
How it was run: (§2)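 Biofilms were grown on PVC disks from 2 ml of a 1·10^6 cfu/ml cell suspension. Adhesion ran 1.5 h at 37 °C with shaking at 100 rpm. Disks were PBS-washed, then matured 48 h at 37 °C in RPMI 1640 (MOPS, pH 7). Biofilms were washed again and given 24 h at 37 °C of anidulafungin/NSAID checkerboard combinations (NSAID final 0.1 µM–100 mM). Read-out was XTT-menadione (2 h, 37 °C, 490 nm). SMIC was defined as 50% reduction versus drug-free control, from which FICI was calculated. Triplicates were run on different days.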

Candida albicans [6] = assay: Antibiofilm activity against Candida albicans ATCC 24433 by two dimensional checkerboard dilution method in presence of diclofenac
How it was run: (§3)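 Preformed 48 h disk biofilms (RPMI 1640, MOPS pH 7, 37 °C), PBS-washed, exposed 24 h at 37 °C on rocker to two-dimensional checkerboard of anidulafungin plus NSAID in RPMI; NSAID final 0.1 µM to 100 mM. XTT reduction at 490 nm; SMIC = combination giving 50% metabolic reduction versus drug-free control; FIC index calculated; triplicate on different days.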

Nakaseomyces glabratus [7] = assay: Antibiofilm activity against Candida glabrata ATCC 15126 after 48 hrs by XTT reduction assay relative to control; set-up: scale not given: the % may be the effect or the level left
How it was run: (§4)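 Biofilms grown on autoclaved PVC disks: 1·10^6 cfu ml-1 cells, adhesion 1.5 h at 37 °C shaking 100 rpm, PBS wash, then 48 h at 37 °C in RPMI 1640 (MOPS, pH 7). Metabolic activity read by XTT–menadione reduction, 2 h at 37 °C, supernatant formazan at 490 nm, relative to drug-free control; triplicate on different days.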

Candida albicans [8] = assay: Antibiofilm activity against Candida albicans 17a18 assessed as fractional inhibitory concentration by two dimensional checkerboard dilution method in presence of diclofenac; how it was run: as §3
[9] = system: Meyerozyma guilliermondii; assay: Antibiofilm activity against Candida guilliermondii ATCC 6260 by two dimensional checkerboard dilution method in presence of ibuprofen; how it was run: as §3
[10] = system: Meyerozyma guilliermondii; assay: Antibiofilm activity against Candida guilliermondii a83 assessed as fractional inhibitory concentration by two dimensional checkerboard dilution method in presence of aspirin; how it was run: as §2
Candida albicans [11] = assay: Antibiofilm activity against Candida albicans 17a18 after 48 hrs by XTT reduction assay relative to control; set-up: scale not given: the % may be the effect or the level left; how it was run: as §4
Candida albicans [12] = assay: Antibiofilm activity against Candida albicans ATCC 10231 by two dimensional checkerboard dilution method in presence of ibuprofen; how it was run: as §3
Nakaseomyces glabratus [13] = assay: Antibiofilm activity against Candida glabrata 18a10 assessed as fractional inhibitory concentration by two dimensional checkerboard dilution method in presence of ibuprofen; how it was run: as §3
[14] = system: Meyerozyma guilliermondii; assay: Antibiofilm activity against Candida guilliermondii a410 assessed as fractional inhibitory concentration by two dimensional checkerboard dilution method in presence of aspirin; how it was run: as §2
Candida albicans [15] = assay: Antibiofilm activity against Candida albicans ATCC 24433 by two dimensional checkerboard dilution method in presence of aspirin; how it was run: as §3
Nakaseomyces glabratus [16] = assay: Antibiofilm activity against Candida glabrata 18a10 assessed as fractional inhibitory concentration by two dimensional checkerboard dilution method in presence of diclofenac; how it was run: as §3
[17] = system: Meyerozyma guilliermondii; assay: Antibiofilm activity against Candida guilliermondii a83 after 48 hrs by XTT reduction assay relative to control; set-up: scale not given: the % may be the effect or the level left
[18] = system: Meyerozyma guilliermondii; assay: Antibiofilm activity against Candida guilliermondii a410 by two dimensional checkerboard dilution method in presence of diclofenac; how it was run: as §2
[19] = system: Meyerozyma guilliermondii; assay: Antibiofilm activity against Candida guilliermondii ATCC 6260 assessed as fractional inhibitory concentration by two dimensional checkerboard dilution method in presence of aspirin; how it was run: as §3
Nakaseomyces glabratus [20] = assay: Antibiofilm activity against Candida glabrata 18a10 after 48 hrs by XTT reduction assay relative to control; set-up: scale not given: the % may be the effect or the level left; how it was run: as §4
[21] = system: Meyerozyma guilliermondii; assay: Antibiofilm activity against Candida guilliermondii ATCC 6260 after 48 hrs by XTT reduction assay relative to control; set-up: scale not given: the % may be the effect or the level left; how it was run: as §4
[22] = system: Meyerozyma guilliermondii; assay: Antibiofilm activity against Candida guilliermondii a410 by two dimensional checkerboard dilution method in presence of aspirin; how it was run: as §2
Nakaseomyces glabratus [23] = assay: Antibiofilm activity against Candida glabrata ATCC 15126 by two dimensional checkerboard dilution method in presence of ibuprofen; how it was run: as §3
[24] = system: Meyerozyma guilliermondii; assay: Antibiofilm activity against Candida guilliermondii ATCC 6260 by two dimensional checkerboard dilution method in presence of aspirin; how it was run: as §3
[25] = system: Meyerozyma guilliermondii; assay: Antibiofilm activity against Candida guilliermondii ATCC 6260 assessed as fractional inhibitory concentration by two dimensional checkerboard dilution method in presence of ibuprofen; how it was run: as §3
Candida albicans [26] = assay: Antibiofilm activity against Candida albicans ATCC 24433 assessed as fractional inhibitory concentration by two dimensional checkerboard dilution method in presence of diclofenac; how it was run: as §3
Nakaseomyces glabratus [27] = assay: Antibiofilm activity against Candida glabrata 18a10 assessed as fractional inhibitory concentration by two dimensional checkerboard dilution method in presence of aspirin; how it was run: as §3
Nakaseomyces glabratus [28] = assay: Antibiofilm activity against Candida glabrata ATCC 15126 by two dimensional checkerboard dilution method in presence of aspirin; how it was run: as §3
Candida albicans [29] = assay: Antibiofilm activity against Candida albicans ATCC 10231 by two dimensional checkerboard dilution method in presence of aspirin; how it was run: as §3
Candida albicans [30] = assay: Antibiofilm activity against Candida albicans 17a18 by two dimensional checkerboard dilution method in presence of aspirin; how it was run: as §3
Candida albicans [31] = assay: Antibiofilm activity against Candida albicans ATCC 90028 by two dimensional checkerboard dilution method in presence of diclofenac; how it was run: as §3
[32] = system: Meyerozyma guilliermondii; assay: Antibiofilm activity against Candida guilliermondii a83 by two dimensional checkerboard dilution method in presence of diclofenac; how it was run: as §2
Nakaseomyces glabratus [33] = assay: Antibiofilm activity against Candida glabrata 18a10 by two dimensional checkerboard dilution method in presence of aspirin; how it was run: as §3
Candida albicans [34] = assay: Antibiofilm activity against Candida albicans ATCC 10231 assessed as fractional inhibitory concentration by two dimensional checkerboard dilution method in presence of ibuprofen; how it was run: as §3
[35] = system: Meyerozyma guilliermondii; assay: Antibiofilm activity against Candida guilliermondii a83 by two dimensional checkerboard dilution method in presence of ibuprofen; how it was run: as §2
Candida albicans [36] = assay: Antibiofilm activity against Candida albicans ATCC 90028 after 48 hrs by XTT reduction assay relative to control; set-up: scale not given: the % may be the effect or the level left; how it was run: as §4
Candida albicans [37] = assay: Antibiofilm activity against Candida albicans ATCC 10231 after 48 hrs by XTT reduction assay relative to control; set-up: scale not given: the % may be the effect or the level left; how it was run: as §4

O=C([O-])Cc1ccccc1Nc1c(Cl)cccc1Cl.[Na+] [DICLOFENAC SODIUM]
Activity (Candida albicans [1]): 51.15%
Activity [2]: 58.69%

CC(C)Cc1ccc(C(C)C(=O)O)cc1 (configuration not stated) [IBUPROFEN]
Activity (Candida albicans [3]): 16.26%
Activity [4]: 64.43%

CCCCCOc1ccc(-c2ccc(-c3ccc(C(=O)N[C@@H]4C[C@@H](O)[C@@H](O)NC(=O)[C@@H]5[C@@H](O)[C@@H](C)CN5C(=O)[C@H]([C@@H](C)O)NC(=O)[C@H]([C@H](O)[C@@H](O)c5ccc(O)cc5)NC(=O)[C@@H]5C[C@@H](O)CN5C(=O)[C@H]([C@H](C)O)NC4=O)cc3)cc2)cc1
Ratio [5]: 0.2
MIC (Candida albicans [6]): 0.1 µg/mL
Activity (Nakaseomyces glabratus [7]): 27.41%
Ratio (Candida albicans [8]): 0.05
MIC [9]: 0.4 µg/mL
Ratio [10]: 0.05
Activity (Candida albicans [11]): 29.31%
MIC (Candida albicans [12]): 0.4 µg/mL
Ratio (Nakaseomyces glabratus [13]): 0.05
Ratio [14]: 0.05
MIC (Candida albicans [15]): 0.1 µg/mL
Ratio (Nakaseomyces glabratus [16]): 0.1
Activity [17]: 47.83%
MIC [18]: 0.1 µg/mL
Ratio [19]: 0.05
Activity (Nakaseomyces glabratus [20]): 37.42%
Activity [21]: 51.21%
MIC [22]: 0.1 µg/mL
MIC (Nakaseomyces glabratus [23]): 0.1 µg/mL
MIC [24]: 0.1 µg/mL
Ratio [25]: 0.2
Ratio (Candida albicans [26]): 0.05
Ratio (Nakaseomyces glabratus [27]): 0.05
MIC (Nakaseomyces glabratus [28]): 0.1 µg/mL
MIC (Candida albicans [29]): 0.1 µg/mL
MIC (Candida albicans [30]): 0.1 µg/mL
MIC (Candida albicans [31]): 0.1 µg/mL
MIC [32]: 0.2 µg/mL
MIC (Nakaseomyces glabratus [33]): 0.1 µg/mL
Ratio (Candida albicans [34]): 0.2
MIC [35]: 0.1 µg/mL
Activity (Candida albicans [36]): 16.09%
Activity (Candida albicans [37]): 33.98%
